The record followed here is ChEMBL document CHEMBL3407471, “Development of potent inhibitors of pyocyanin production in Pseudomonas aeruginosa” (J Med Chem, 2015).

The test system of series [1] is Pseudomonas aeruginosa. The experiment in a line: Inhibition of quorum sensing activity in wild-type Pseudomonas aeruginosa PA14 assessed as inhibition of pyocyanin production by spectrophotometry relative to control. In kind it is functional. The procedure, abridged:
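Pyocyanin produced by wild-type PA14, read by absorbance at 695 nm, across a range of compound levels. IC50 derived from the dose–response.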

Series [2] relates to Pseudomonas aeruginosa. The experiment in a line: Inhibition of quorum sensing activity in wild-type Pseudomonas aeruginosa PA14 assessed as inhibition of pyocyanin production at 100 uM by spectrophotometry relative to control. In kind it is functional. Put shortly:
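Wild-type P. aeruginosa PA14 cultures exposed to compound at 100 μM. Pyocyanin read as absorbance at 695 nm. Efficacy scaled so that wild-type pyocyanin level = 0% and absorbance equal to background medium = 100%.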

Series [3] concerns Escherichia coli. The experiment in a line: Agonist activity at LasR in Escherichia coli at 100 uM.
The test system of series [4] is Escherichia coli. The experiment in a line: Antagonist activity at LasR in Escherichia coli assessed as reduction of AHL-induced GFP production at 100 uM.
The subject of series [5] is Escherichia coli. The experiment in a line: Agonist activity at RhlR in Escherichia coli at 100 uM.
Series [6] has as its system Pseudomonas aeruginosa. The experiment in a line: Antimicrobial activity against wild-type Pseudomonas aeruginosa PA14. In kind it is functional.
For series [7], the system named is Escherichia coli. The experiment in a line: Antagonist activity at RhlR in Escherichia coli assessed as reduction of AHL-induced GFP production at 100 uM.
Series [8] in a line: Effect on pyocyanin oxidation state in cell free culture fluid up to 17 hrs by spectrophotometry. In kind it is ADME. Put shortly:
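Cell-free culture fluids already containing pyocyanin incubated with compound, to test for a change in pyocyanin oxidation state independent of its production.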

The subject of series [9] is Pseudomonas aeruginosa. The experiment in a line: Inhibition of pyocyanin production in wild-type Pseudomonas aeruginosa PA14 assessed as down regulation of mexH relative to control. In kind it is functional. The procedure, abridged: (§1)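 Wild-type PA14 cultures treated with compound, and a DMSO-treated culture served as control. RNA extracted and analysed by microarray. Genes counted as changed when expression differed by more than 2-fold.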

Series [10] concerns Pseudomonas aeruginosa. The experiment in a line: Antibiofilm activity against wild-type static Pseudomonas aeruginosa PA14 at 100 uM by spectrophotometry. In kind it is functional.
Series [11] has as its system Pseudomonas aeruginosa. The experiment in a line: Inhibition of pyocyanin production in wild-type Pseudomonas aeruginosa PA14 assessed as down regulation of fumC relative to control. In kind it is functional. Put shortly: as §1
Series [12] deals with Pseudomonas aeruginosa. The experiment in a line: Inhibition of pyocyanin production in wild-type Pseudomonas aeruginosa PA14 assessed as down regulation of mexI relative to control. In kind it is functional. The procedure, abridged: as §1
Series [13] deals with Pseudomonas aeruginosa. The experiment in a line: Inhibition of pyocyanin production in wild-type Pseudomonas aeruginosa PA14 assessed as down regulation of PA14_58040 relative to control. In kind it is functional. Put shortly:
as §1

For series [14], the system named is Pseudomonas aeruginosa. The experiment in a line: Inhibition of pyocyanin production in wild-type Pseudomonas aeruginosa PA14 assessed as down regulation of mexG relative to control. In kind it is functional. Put shortly:
as §1

In series [15] the test system is Escherichia coli. The experiment in a line: Competitive binding to RhlR in Escherichia coli at 100 to 500 uM. The procedure, abridged:
(§2)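 Competition format: compound at 100 μM and 500 μM combined with increasing amounts of the receptor's native AHL (LasR or RhlR). Receptor response compared with a DMSO control.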

Series [16] relates to Pseudomonas aeruginosa. The experiment in a line: Inhibition of pyocyanin production in wild-type Pseudomonas aeruginosa PA14 assessed as down regulation of PA14_03090 relative to control. In kind it is functional. Put shortly:
as §1

Series [17] deals with Escherichia coli. The experiment in a line: Competitive binding to LasR in Escherichia coli at 100 to 500 uM. The procedure, abridged:
as §2

Series [18] concerns Pseudomonas aeruginosa. The experiment in a line: Inhibition of pyocyanin production in wild-type Pseudomonas aeruginosa PA14 assessed as down regulation of opmD relative to control. In kind it is functional. Put shortly:
as §1

For series [19], the system named is Pseudomonas aeruginosa. The experiment in a line: Inhibition of pyocyanin production in wild-type Pseudomonas aeruginosa PA14 assessed as down regulation of PA14_16310 relative to control. In kind it is functional. The procedure, abridged:
as §1

Series [20] relates to Pseudomonas aeruginosa. The experiment in a line: Inhibition of pyocyanin production in wild-type Pseudomonas aeruginosa PA14 assessed as down regulation of PA14_35160 relative to control. In kind it is functional. Put shortly:
as §1

In series [21] the test system is Pseudomonas aeruginosa. The experiment in a line: Inhibition of pyocyanin production in wild-type Pseudomonas aeruginosa PA14 assessed as down regulation of katA relative to control. In kind it is functional. The procedure, abridged:
as §1

For series [22], the system named is Pseudomonas aeruginosa. The experiment in a line: Inhibition of pyocyanin production in wild-type Pseudomonas aeruginosa PA14 assessed as down regulation of PA14_22320 relative to control. In kind it is functional. Put shortly:
as §1

The subject of series [23] is Pseudomonas aeruginosa. The experiment in a line: Inhibition of pyocyanin production in wild-type Pseudomonas aeruginosa PA14 assessed as down regulation of PA14_51830 relative to control. In kind it is functional. The procedure, abridged: as §1
Series [24] deals with Pseudomonas aeruginosa. The experiment in a line: Inhibition of pyocyanin production in wild-type Pseudomonas aeruginosa PA14 assessed as down regulation of katB relative to control. In kind it is functional. Put shortly:
as §1

The test system of series [25] is Pseudomonas aeruginosa. The experiment in a line: Inhibition of pyocyanin production in wild-type Pseudomonas aeruginosa PA14 assessed as down regulation of ahpF relative to control. In kind it is functional. Put shortly:
as §1

Series [26] has as its system Pseudomonas aeruginosa. The experiment in a line: Inhibition of pyocyanin production in wild-type Pseudomonas aeruginosa PA14 assessed as down regulation of trxB2 relative to control. In kind it is functional. Put shortly: as §1
For series [27], the system named is Pseudomonas aeruginosa. The experiment in a line: Inhibition of pyocyanin production in wild-type Pseudomonas aeruginosa PA14 assessed as down regulation of PA14_21530 relative to control. In kind it is functional. Put shortly: as §1

Each structure is given as a SMILES string. The source made the active and inactive calls. Unless noted, the rule behind the calls is not given here.

As for `CCCCCCCCCC(=O)CC(=O)Nc1ccncc1`, in the series with Pseudomonas aeruginosa [1], the half-inhibitory concentration (IC50) (in general, the midpoint of a concentration-inhibition curve) is 0.16 µM. Besides, the Efficacy with Pseudomonas aeruginosa [2] is 63%. For the same compound, the outcome with Escherichia coli [3], with Escherichia coli [4], with Escherichia coli [5], in the series on Pseudomonas aeruginosa [6] and in the series with Escherichia coli [7] was inactive. Further, the Stability result in [8] is given as “Stable”.

Consider `CCCCCCCCCCCC(=O)Nc1ccnc(F)c1`, for which, in the series on Pseudomonas aeruginosa [1], the half-maximal inhibitory concentration (IC50) came out at 4.4 µM. For the same compound, the Efficacy with Pseudomonas aeruginosa [2] came out at 70%. Besides, the outcome in the series with Escherichia coli [3], in the series with Escherichia coli [4], with Escherichia coli [5], in the series on Pseudomonas aeruginosa [6] and with Escherichia coli [7] was inactive.

With `O=C(CCCCCOc1cccc(F)c1)Nc1ccnc(C(F)(F)F)c1`, in the series on Pseudomonas aeruginosa [1], the half-maximal inhibitory concentration (IC50) worked out at 6.3 µM. Also, the Efficacy in the series on Pseudomonas aeruginosa [2] stood at 103%. For the same compound, the result in the series with Escherichia coli [3], in the series with Escherichia coli [4], with Escherichia coli [5], with Pseudomonas aeruginosa [6] and with Escherichia coli [7] was inactive.

Regarding `O=C(CCCCCOc1cccc(Br)c1)Nc1ccnc(C(F)(F)F)c1`, the “fold change (FC)” value came to 2.93 with Pseudomonas aeruginosa [9]; 2.71 in the series with Pseudomonas aeruginosa [11]; 2.84 in the series on Pseudomonas aeruginosa [12]; 5.67 with Pseudomonas aeruginosa [13]; 2.68 in the series on Pseudomonas aeruginosa [14]; 14.35 in the series on Pseudomonas aeruginosa [16]. Also, the “fold change (FC)” value is 2.5 in the series with Pseudomonas aeruginosa [18]; 3.27 in the series on Pseudomonas aeruginosa [19]; 4.93 with Pseudomonas aeruginosa [20]; 20.8 with Pseudomonas aeruginosa [21]; 35.99 in the series with Pseudomonas aeruginosa [22]; 5.6 with Pseudomonas aeruginosa [23]. Further, the “fold change (FC)” value was found to be 4.15 in the series on Pseudomonas aeruginosa [24], 33.03 in the series with Pseudomonas aeruginosa [25], 27.79 in the series on Pseudomonas aeruginosa [26] and 44.39 in the series on Pseudomonas aeruginosa [27]. For the same compound, the outcome in the series with Pseudomonas aeruginosa [10], in the series with Escherichia coli [3], in the series with Escherichia coli [15], in the series on Escherichia coli [4], with Escherichia coli [17] and in the series with Escherichia coli [5] was inactive. Also, the outcome in the series with Pseudomonas aeruginosa [6] and in the series on Escherichia coli [7] was inactive. In addition, the IC50 in the series on Pseudomonas aeruginosa [1] worked out at 2.7 µM. The Efficacy with Pseudomonas aeruginosa [2] came to 99%.

Take `CCCCCCCCCCCC(=O)Nc1ccnc(C(F)(F)F)c1`: in the series on Pseudomonas aeruginosa [2], the Efficacy is 27%. Also, the outcome in the series on Pseudomonas aeruginosa [6] was inactive.

For `O=C(CCCCCOc1c(F)c(F)c(F)c(F)c1F)Nc1ccnc(C(F)(F)F)c1`, in the series on Pseudomonas aeruginosa [2], the Efficacy was 21%. The result in the series with Pseudomonas aeruginosa [6] was inactive.

Consider `O=C(CCCCCCOc1cccc(Br)c1)Nc1ccnc(C(F)(F)F)c1`, for which the Efficacy in the series with Pseudomonas aeruginosa [2] is reported as 23%. In addition, in the series on Pseudomonas aeruginosa [6], the outcome was inactive.
